Consider six molecules from PMC7429283 (ACS combinatorial science, 2020).

The target in one assay is dopamine receptors. Particulars: cited from earlier work.
Assay [1] addresses T1, NTMT1 (Homo sapiens, UniProt Q9BV86).
T1 sequence (Q9BV86 1-222): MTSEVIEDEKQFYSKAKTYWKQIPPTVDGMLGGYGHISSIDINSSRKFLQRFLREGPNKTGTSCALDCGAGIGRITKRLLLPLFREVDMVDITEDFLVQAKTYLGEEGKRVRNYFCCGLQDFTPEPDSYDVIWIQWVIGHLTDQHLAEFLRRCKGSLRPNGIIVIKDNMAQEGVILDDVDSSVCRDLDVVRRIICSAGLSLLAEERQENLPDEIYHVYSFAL
Description: SAHH-coupled ThioGlo3 fluorescence assay, 1536-well. Type of assay: biochemical. Particulars: IC50, Epigenetic Library qHTS, 1 nM to 57 μM. The method in brief: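 Final mix of His-NTMT1 125 nM, SAHH 10 μM, SAM 100 μM and ThioGlo3 15 μM in 25 mM Tris pH 7.5, 10 mM KCl, 0.01% Triton X-100. Test compounds were pin-transferred in qHTS dilution series, then SPKRIA peptide was added to 1 μM final (4 μL). Incubation was 30 min, read at Ex 340/Em 450. Fluorescence change from the initial read was normalized plate-wise to DMSO and Ac-RCC1-10 controls.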

Assay [2] deals with T1, NTMT1. Description: MTase-Glo luminescence assay, 1536-well. Type of assay: biochemical. Particulars: IC50, Epigenetic Library qHTS, 1 nM to 57 μM. The essentials: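 His-tagged NTMT1 was expressed with IPTG induction at 15 °C overnight and purified on Ni-NTA. It was used at 125 nM final with 100 μM SAM in 4 μL wells. Optimized SAHH-ThioGlo3 conditions served as the starting point, with kit reagents at recommended concentrations. SAH was converted to ADP and read by luminescence. Data were normalized plate-wise to DMSO and Ac-RCC1-10 controls, then fitted to concentration-response curves.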
In general terms: qHTS replaces the single test concentration by a dilution series.

The target of assay [3] is T1, NTMT1. Description: MALDI-MS methylation inhibition assay. Type of assay: biochemical. Particulars: data not shown.
Assay [4] has as its target cyclin-dependent kinase 1 (CDK1)/cyclin B. The following applies: cited from earlier work.
Assay [5] relates to NTMT1. The following applies: cited from earlier work.

By IC50 is commonly meant the concentration at which inhibition is half-maximal. As for `N[C@@H]1CCc2cc(O)c(O)cc2C1` [6,7-ADTN], the IC50 at dopamine receptors is 0.0017 µM.
On to `[N-]=[N+]=Nc1nc2c(N)ncnc2n1[C@@H]1O[C@H](CO)[C@@H](O)[C@H]1O` [8-Azidoadenosine], for which the IC50 against NTMT1 [1] and on NTMT1 [2] was 17.1 to 24.3 µM in each case. In addition, the “inhibition in MS testing” value against NTMT1 [3] is reported as “no inhibition”.
For the molecule `CCn1cnc2c(Nc3cccc(Cl)c3)nc(N[C@@H]3CCCC[C@@H]3N)nc21` [CGP 74514A], the half-inhibitory concentration (IC50) in assay [4] was 0.031 µM.
Regarding `COc1cc2nc(N3CCCC3)nc(NC3CC3)c2cc1OC` [NCGC00249822], the “inhibition in MS testing” value against NTMT1 [3] was “no inhibition”.
What is called Km is the concentration of substrate that gives half-maximal velocity. On to APKRQSPLPP, for which, in the assay on NTMT1 [5], the Km was 2 µM.
For the molecule GPKRIA, the Km in the assay with NTMT1 [5] is 0.5 µM.
